Laboratory results: the RNAGym collection of RNA variant scans (doi:10.1126/science.aae0568)
This sample holds only a part of the variants without activity.

B1: tRNA (parent)
chain: GUUCCGUUGGCGUAAUGGUAACGCGUCUCCCUCCUAAGGAGAAGACUGCGGGUUCGAGUCCCGUACGGAACG

Variants of: B1
Experiment: yeast fitness relative to wild type (ratio to wild type); higher = fitter; tRNA-Arg(CCU), competitive growth, 37 C, YPD
Procedure, shortened: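 A pool of Saccharomyces cerevisiae strains, each with a tRNA-Arg(CCU) gene variant at the native genomic locus, was competed in YPD at 37°C for 24 hours across six parallel replicates. The variants had been chemically synthesised at a 3% per-site mutation rate over 69 sites, and gene amplicons before and after competition were read by 100-nucleotide paired-end sequencing. Darwinian fitness relative to wild type rested on changes in genotype frequencies. Genotypes required ≥ 100 starting reads, and estimates < 0.5 were set to 0.5.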

Variant | yeast fitness
GUUCCGUUGGCAUAAUGGCAUCGCGUCUCCCUCCUAAGGAGAAGACUGCGGGUUCGACUCCCGUACGGAACG [G12A U19C A21U G58C] | 0.94
GUUCCGUUGGCAUAAUGGUAACGCGUCUCCCUCCUAAGGAGAAGACCGAGGGUUCGUGUCCCGUACGGAACG [G12A U47C C49A A57U] | 0.53
GUUCCGUUGGCCUAAUGGUAACGCGUCUCCCUCCUAAGGCGUAGACUGGGGGUUCGAGUCCCGUAGGGAACG [G12C A40C A42U C49G C66G] | ≤ 0.5
GUUCCGUUGGCAUAAUGGUAACACGUCUCCCUCCGGAGGAGAAGACUGCGGGUUCGAGUCCUGUACGGGACG [G12A G23A U35G A36G C62U A69G] | ≤ 0.5
GUUCCGUUGGCAUAAUGGUAACGCGUCUCCCCCCUAAGGAGAAGACAGGGGGUUCGAGUUCCGUACGGAACG [G12A U32C U47A C49G C60U] | ≤ 0.5
GUUCCGUUGGCAUAAUGGUAACGCGUCUCCCUCCUAAGCAGAAGACAGCGGGUUCGAGUCCCGUACGGAACG [G12A G39C U47A] | ≤ 0.5
GUUCCGUUGGCAUAAUGGUAACGCGUCUCCCUCCUAACGAGAAGACUGCGGGUUCGAGUCCCGUACGGAACG [G12A G38C] | 0.869
GUUCCGUUGGCAUAAUGGUAACGCGUCUCCCUCCUAAGGAGAAGACUGCGGGUUCGAGUCCCAUACGGAACG [G12A G63A] | 0.897
GUUCCGUUGGCAUAAUGGCAUCGCGUCUCCCUCCUAAGGAGAAGACUGCGGGUUCGAGUCCCGUACGGAACG [G12A U19C A21U] | 0.905
GUUCCGUUGGCAUAAUGGCACCGCGUCUCCCUCCUAAGGAGAAGACUGCGGGUUCGAGUCCCGUACGGAACG [G12A U19C A21C] | 0.685
GUUCCGUUGGCAUAAUGGUAACGCGUCUCCCUCCUAAGGAGAAGACUGCGGAUUCGAGACCCGUACGGCCCG [G12A G52A U59A A69C A70C] | ≤ 0.5
GUUCCGUUGGCAUAAUGGUAACGCGUCUCCCUCCAAAGGAGAAGACUGCGGGUUCGAAUCCCGUACGGAACG [G12A U35A G58A] | 0.524
GUUCCGUUGGCAUAAUGGUAACGCGUCUCCCUCCUAAGGAGAACACUGCAGGUUCGAGUCCCGUACGGAACG [G12A G44C G50A] | 0.608
GUUCCGUUGGCCUAAUGGUAACGCGUCUCCCUCCUAAGGGGAAGACUGCUGGUUCGAGUCCUGUACGGAACG [G12C A40G G50U C62U] | ≤ 0.5
GUUCCGUUGGCAUAAUGGUAACGCGUCUCCCUCCUAAGGAGAAGACUCCGGGUUCGAGUCCCGUACGGAACG [G12A G48C] | 0.754
GUUCCGUUGGCAUAAUGGUAACGCGUCUCCCUCCUAAGGAUAAGACUGCGGGUUCGAGUCCCGUACGGAACG [G12A G41U] | 0.819
GUUCCGUUGGCCUAAUGGUAACGCGUCUCCCUCCUAAGGAGAGGACUGCGGGUUCGAGUCUCGUACGGAACG [G12C A43G C61U] | ≤ 0.5
GUUCCGUUGGCAGAAUGGUAACGCGUCUCCCUCCUAAGGAGAAGACUGCGGGUUCGAGUCCCGUACAGAACG [G12A U13G G67A] | ≤ 0.5
GUUCCGUUGGCCUAAUGGUAACGCGUCUCCCUCCUAAGGAGAAGUCUGCGGGUUCGAGUCCGGUGCGGAACG [G12C A45U C62G A65G] | 0.604

Variant | yeast fitness
GUUCCGUUGGCACACUGGUAACGCGUCUCCCUCCUAAGGAGAAGAGUGCGGGUUCGAGUCCCGUACGGAACG [G12A U13C A15C C46G] | ≤ 0.5
GUUCCGUUGGCCUAAUGGUAACGCGUCUCCCUCCUAAGGAGAUGACUGCGGGUUCGAGACCCGUACGGGACG [G12C A43U U59A A69G] | ≤ 0.5
GUUCCGUUGGCAAAAUGGUAACGCGUCUCCCUCCUAGGGGGAAGACUGCGGGUUCGAGACCCGUACGGAACG [G12A U13A A37G A40G U59A] | ≤ 0.5
GUUCCGUUGGCCUAAUGGUCACGCGUCUCCCUCCUAAGGAGAAGACUACGGGUUCGAGUCCCGUACGGAACG [G12C A20C G48A] | 0.749
GUUCCGUUGGCAUAAUGGUAACGCGUCUCCCUCCGAAGGAGAAGACUGCGGGUUCGAAUCCCGUACGAAACG [G12A U35G G58A G68A] | ≤ 0.5
GUUCCGUUGGCCUAAUGGUAACGCGUCUCCCUCCUAAGGAGGAGGCUGCGGGUUCGAGUCCCGUACGGAACG [G12C A42G A45G] | 0.627
GUUCCGUUGGCCUAUUGGUAACGAGUCUCCCUCCUAAGGAGAAGACUCCGGGUUCGAGUCUCGUACGGAACG [G12C A15U C24A G48C C61U] | ≤ 0.5
GUUCCGUUGGCAUAAUGGUAACGCAUCUCCCUCCUAAGGAGAAGACUGCGGGUUCGAGUCCGGUACGGAACG [G12A G25A C62G] | ≤ 0.5
GUUCCGUUGGCCUAAUGGUAAGGCGUCUCCCUCCUAAGGAGAAGACUGCGGGUUUGAGUCCCGUACGGAACG [G12C C22G C55U] | 0.581
GUUCCGUUGGCCUAGUGGUAACGCGUCUCCCUCCUAAGGAGAAGGCUGCCGGUUCGAGUCCCGUACGGCACG [G12C A15G A45G G50C A69C] | ≤ 0.5
GUUCCGUUGGCAUAAUGGUAACGCGUCUCCCUCCUAAGGAGAAGACUGCGGAUUCGAGUCCCGUACGGAACG [G12A G52A] | 0.688
GUUCCGUUGGCACAAAGGGAACACGUCUCCCUCCUAAGGAGAAGACUGCGGGUUCGAAUCCCGUACGAAACG [G12A U13C U16A U19G G23A G58A G68A] | ≤ 0.5
GUUCCGUUGGCAUAAUGGUAACGCGUCUCCCUCCUAAGGAGAAGACUGCGGGUUCGACUCCCGUACGGAACG [G12A G58C] | 0.935
GUUCCGUUGGCCUAAUGGUCACGCGUCUCCGUCCUAAGGAGAAGACUGCGGGUUCGAGUCCCGUGCGGAACG [G12C A20C C31G A65G] | 0.527
GUUCCGUUGGCCUAAUGGUAACGCGUCUCCCUCCUAAGGAGAAGCCUGCGGGUUCGAGUCACGUACGGAACG [G12C A45C C61A] | 0.686
GUUCCGUUGGCCUAAUGGUAACGCGUCUCCCUCCUAAGGAGAGGACUGCGGGUUCGAGUCCCGUACGGAACG [G12C A43G] | 0.694
GUUCCGUUGGCCUAAUGGUAACGCGUCUCCCUCCUAAGGAGACGACUGCGGGUUCGAGUCCCGUACGGAACG [G12C A43C] | 0.825
GUUCCGUUGGCCUAAUGGUUACGCGUCUCCCUUCUAAGGAGAAGACUGCGGGUUCGAGUCCCGUAUGGAACG [G12C A20U C33U C66U] | ≤ 0.5
